Laboratory results taken from publication PMC2888972 (Molecular cancer therapeutics, 2009).

Key:
[1] = test system: TA98; experiment: Bacterial mutation; settings: positive control 1 µg/plate, −S9
[2] = test system: TA100; experiment: Bacterial mutation; settings: positive control 0.5 µg/plate, −S9
[3] = test system: TA1535; experiment: Bacterial mutation
[4] = test system: WP2 uvrA; experiment: Bacterial mutation
[5] = test system: Caki-1 cancer; experiment: Growth inhibition assay; assay type: cell-based, human; settings: Caki-1 cancer, 48 h; for efficacy (maximum growth inhibition observed): 1 to 12.5 µmol/L; for EC50: read-out: potency (EC50, concentration needed to induce half maximal efficacy)
Summary of the method: (§1)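 Stock is 0.01 mol/L in DMSO, kept at −20°C under subdued light. Cells get 1–12.5 µmol/L or equal-volume DMSO, in triplicate, for 48 h. Growth index is mean treated OD over mean control OD, plotted against concentration. Maximal inhibition comes by nonlinear regression from plots of 2–3 independent experiments.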

[6] = test system: 786-O cancer; experiment: Growth inhibition assay; assay type: cell-based, human; settings: for efficacy (maximum growth inhibition observed): 48 h, 1 to 12.5 µmol/L; for EC50: read-out: potency (EC50, concentration needed to induce half maximal efficacy), 48 h
Summary of the method: as §1

[7] = test system: HK-2 normal; experiment: Growth inhibition assay; assay type: cell-based, human; settings: HK-2 normal, 48 h; for efficacy (maximum growth inhibition observed): 1 to 12.5 µmol/L; for EC50: read-out: potency (EC50, concentration needed to induce half maximal efficacy)
Summary of the method: as §1

[8] = test system: RTC91696 normal; experiment: Growth inhibition assay; assay type: cell-based, human; settings: RTC91696 normal, 48 h, single experiments
[9] = positive control 0.5 µg/plate, −S9

| SMILES | efficacy (maximum growth inhibition observed) [5] | EC50 [5] [µM] | efficacy (maximum growth inhibition observed) [6] | EC50 [6] [µM] | efficacy (maximum growth inhibition observed) [7] | EC50 [7] [µM] | other results |
| --- | --- | --- | --- | --- | --- | --- | --- |
| O=[N+]([O-])c1ccc2c(c1)Cc1ccccc1-2 [2NF, reference compound] | – | – | – | – | – | – | number of revertant colonies, Mean [1]: 108 |
| [N-]=[N+]=[N-].[Na+] [NaAZ, reference compound] | – | – | – | – | – | – | number of revertant colonies, Mean [2]: 511; number of revertant colonies, Mean [3, 9]: 304 |
| Nc1ccc2cc3ccccc3cc2c1 [2AA, reference compound] | – | – | – | – | – | – | number of revertant colonies, Mean [4, 9]: 594; number of revertant colonies, Mean ([4]; positive control 15 µg/plate, +S9): 145; number of revertant colonies, Mean ([3]; positive control 5 µg/plate, +S9): 324 |
| COC(=O)c1cccc(NC(=S)Nc2ccc3c(c2)C(C)(C)CC(C)(C)S3)c1 [SHetD5] | 34.10% ± 1.20% | 7.22 ± 0.25 | 41.80% ± 16.91% | 5.14 ± 0.7 | 47.97% ± 1.00% | 4.96 ± 0.25 | – |
| CC1(C)CC(C)(C)c2cc(NC(=O)Nc3ccc([N+](=O)[O-])cc3)ccc2S1 [SHetC2] | 85.71% ± 4.53% | 4.91 ± 0.29 | 78.53% ± 6.11% | 7.48 ± 0.34 | 52.67% ± 1.84% | 4.47 ± 0.49 | efficacy (maximum growth inhibition observed) ([8]; 1 to 12.5 µmol/L): 52.31% ± 7.38%; EC50 ([8]; read-out: potency (EC50, concentration needed to induce half maximal efficacy)): 7.67 ± 0.49 µM |
